What all share (format): functional
For test [1], the species on record is Rattus norvegicus. Kind of test: Percent anti-ovulatory activity in Sprague-Dawley rats against percent of 13 rats that did not ovulate at dose 7.5 microg. Summed up:
(§1)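 Antiovulatory activity was tested in Sprague-Dawley rats using the standard rat antiovulatory assay. Analogues were given in a 40% propylene glycol-saline vehicle at the stated microgram dose. The value is the percentage of the (n) rats in each group in which ovulation was blocked.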

The species entered for test [2] is Rattus norvegicus. Kind of test: Percent anti-ovulatory activity in Sprague-Dawley rats against percent of 12 rats that did not ovulate at dose 3 microg. Summed up:
as §1

Test [3] is filed under the species Rattus norvegicus. Briefly: Percent anti-ovulatory activity in Sprague-Dawley rats against percent of 11 rats that did not ovulate at dose 1 microg. A digest of the protocol:
as §1

The species named for test [4] is Rattus norvegicus. Kind of test: Percent anti-ovulatory activity in Sprague-Dawley rats against percent of 8 rats that did not ovulate at dose 50 microg. A digest of the protocol:
as §1

For test [5], the species on record is Rattus norvegicus. Briefly: Percent anti-ovulatory activity in Sprague-Dawley rats against percent of 10 rats that did not ovulate at dose 1 ug. Summed up:
as §1

Test [6] is filed under the species Rattus norvegicus. Briefly: Percent anti-ovulatory activity in Sprague-Dawley rats against percent of 8 rats that did not ovulate at dose 3 microg. Summed up:
as §1

The species entered for test [7] is Rattus norvegicus. Briefly: Percent anti-ovulatory activity in Sprague-Dawley rats against percent of 10 rats that did not ovulate at dose 0.5 microg. A digest of the protocol:
as §1

The species named for test [8] is Rattus norvegicus. Briefly: Percent anti-ovulatory activity in Sprague-Dawley rats against percent of 10 rats that did not ovulate at dose 3 microg. Summed up: as §1
For test [9], the species on record is Rattus norvegicus. Briefly: Percent anti-ovulatory activity in Sprague-Dawley rats against percent of 10 rats that did not ovulate at dose 3 ug. A digest of the protocol: as §1
The species entered for test [10] is Rattus norvegicus. Kind of test: Percent anti-ovulatory activity in Sprague-Dawley rats against percent of 9 rats that did not ovulate at dose 3 microg. Summed up: as §1
Test [11] is filed under the species Rattus norvegicus. Briefly: Percent anti-ovulatory activity in Sprague-Dawley rats against percent of 8 rats that did not ovulate at dose 1 microg. A digest of the protocol: as §1
The species named for test [12] is Rattus norvegicus. Kind of test: Percent anti-ovulatory activity in Sprague-Dawley rats against percent of 11 rats that did not ovulate at dose 3 microg. Summed up:
as §1

The species entered for test [13] is Rattus norvegicus. Briefly: Percent anti-ovulatory activity in Sprague-Dawley rats against percent of 5 rats that did not ovulate at dose 1 microg. A digest of the protocol:
as §1

The species named for test [14] is Rattus norvegicus. Briefly: Percent anti-ovulatory activity in Sprague-Dawley rats against percent of 9 rats that did not ovulate at dose 1 microg. A digest of the protocol:
as §1

The species named for test [15] is Rattus norvegicus. Briefly: Percent anti-ovulatory activity in Sprague-Dawley rats against percent of 7 rats that did not ovulate at dose 3 microg. Summed up: as §1
Test [16] is filed under the species Rattus norvegicus. Kind of test: Percent anti-ovulatory activity in Sprague-Dawley rats against percent of 13 rats that did not ovulate at dose 0.5 microg. A digest of the protocol: as §1
Test [17] is filed under the species Rattus norvegicus. Kind of test: Percent anti-ovulatory activity in Sprague-Dawley rats against percent of 13 rats that did not ovulate at dose 1 ug. A digest of the protocol:
as §1

Test [18] is filed under the species Rattus norvegicus. Briefly: Percent anti-ovulatory activity in Sprague-Dawley rats against percent of 11 rats that did not ovulate at dose 0.5 ug. A digest of the protocol:
as §1

The species entered for test [19] is Rattus norvegicus. Kind of test: Percent anti-ovulatory activity in Sprague-Dawley rats against percent of 10 rats that did not ovulate at dose 1 microg. Summed up:
as §1

For test [20], the species on record is Rattus norvegicus. Briefly: Percent anti-ovulatory activity in Sprague-Dawley rats against percent of 10 rats that did not ovulate at dose 50 microg. Summed up:
as §1

The structures appear in SMILES notation. Square brackets hold non-standard residues; d marks the D form. Peptide text beside a SMILES is read from it. dPhe(4-Cl) = N[C@H](Cc1ccc(Cl)cc1)C(=O)O; d2Nal = N[C@H](Cc1ccc2ccccc2c1)C(=O)O

Activity data for 19 compounds are collected here from ChEMBL document CHEMBL1122906, “Improved antagonists of luteinizing hormone-releasing hormone modified in position 7” (1985).

As to `CC(=O)N[C@H](Cc1ccc2ccccc2c1)C(=O)N[C@H](Cc1ccc(Cl)cc1)C(=O)N[C@H](Cc1c[nH]c2ccccc12)C(=O)N[C@@H](CO)C(=O)N[C@@H](Cc1ccc(O)cc1)C(=O)N[C@H](CCCN=C(N)N)C(=O)N[C@@H](CCCCN)C(=O)N[C@@H](CCCN=C(N)N)C(=O)N1CCC[C@H]1C(=O)N[C@H](C)C(N)=O`, the Activity in test [1] is given as 0%.
With `CC(=O)N[C@H](Cc1ccc2ccccc2c1)C(=O)N[C@H](Cc1ccc(Cl)cc1)C(=O)N[C@H](Cc1c[nH]c2ccccc12)C(=O)N[C@@H](CO)C(=O)N[C@@H](Cc1ccc(O)cc1)C(=O)N[C@H](CCCN=C(N)N)C(=O)N[C@@H](Cc1ccc(Cl)cc1)C(=O)N[C@@H](CCCN=C(N)N)C(=O)N1CCC[C@H]1C(=O)N[C@H](C)C(N)=O`, the Activity in test [2] came to 100%; in [3], 9%.
`CC(=O)N[C@H](Cc1ccc2ccccc2c1)C(=O)N[C@H](Cc1ccc(Cl)cc1)C(=O)N[C@H](Cc1c[nH]c2ccccc12)C(=O)N[C@H]1CSSC[C@@H](C(=O)N[C@@H](CCCN=C(N)N)C(=O)N2CCC[C@H]2C(=O)N[C@H](C)C(N)=O)NC(=O)[C@@H](CCCN=C(N)N)NC(=O)[C@H](Cc2ccc(O)cc2)NC1=O`: the Activity in test [4] was found to be 0%.
For the compound `CC(=O)N[C@H](Cc1ccc2ccccc2c1)C(=O)N[C@H](Cc1ccc(Cl)cc1)C(=O)N[C@H](Cc1c[nH]c2ccccc12)C(=O)N[C@@H](CO)C(=O)N[C@@H](Cc1ccc(O)cc1)C(=O)N[C@H](CCCN=C(N)N)C(=O)N[C@@H](Cc1ccc(F)cc1)C(=O)N[C@@H](CCCN=C(N)N)C(=O)N1CCC[C@H]1C(=O)N[C@H](C)C(N)=O`, the values for the Activity in test [5] and in test [6] were 0% and 75%, respectively.
`CC(=O)N[C@H](Cc1ccc2ccccc2c1)C(=O)N[C@H](Cc1ccc(Cl)cc1)C(=O)N[C@H](Cc1c[nH]c2ccccc12)C(=O)N[C@@H](CO)C(=O)N[C@@H](Cc1ccc(O)cc1)C(=O)N[C@H](CCCN=C(N)N)C(=O)N[C@@H](Cc1c[nH]c2ccccc12)C(=O)N[C@@H](CCCN=C(N)N)C(=O)N1CCC[C@H]1C(=O)N[C@H](C)C(N)=O`: the Activity is recorded as 10% in test [7] and 85% in [6].
Regarding `CC(=O)N[C@H](Cc1ccc2ccccc2c1)C(=O)N[C@H](Cc1ccc(Cl)cc1)C(=O)N[C@H](Cc1c[nH]c2ccccc12)C(=O)N[C@@H](CO)C(=O)N[C@@H](Cc1ccc(O)cc1)C(=O)N[C@H](CCCN=C(N)N)C(=O)N[C@@H](Cc1ccc2ccccc2c1)C(=O)N[C@@H](CCCN=C(N)N)C(=O)N1CCC[C@H]1C(=O)N[C@H](C)C(N)=O`, the results for the Activity in [7] and in test [8] were 0% and 100%, respectively.
Regarding `CC(=O)N[C@H](Cc1ccc2ccccc2c1)C(=O)N[C@H](Cc1ccc(Cl)cc1)C(=O)N[C@H](Cc1c[nH]c2ccccc12)C(=O)N[C@@H](CO)C(=O)N[C@@H](Cc1ccc(O)cc1)C(=O)N[C@H](CCCN=C(N)N)C(=O)N[C@H](C(=O)N[C@@H](CCCN=C(N)N)C(=O)N1CCC[C@H]1C(=O)N[C@H](C)C(N)=O)[C@@H](C)O`, the Activity in test [9] is 20%.
Regarding `CC(=O)N[C@H](Cc1ccc2ccccc2c1)C(=O)N[C@H](Cc1ccc(Cl)cc1)C(=O)N[C@H](Cc1c[nH]c2ccccc12)C(=O)N[C@@H](CO)C(=O)N[C@@H](Cc1ccc(O)cc1)C(=O)N[C@H](CCCN=C(N)N)C(=O)N(C)[C@@H](Cc1ccccc1)C(=O)N[C@@H](CCCN=C(N)N)C(=O)N1CCC[C@H]1C(=O)N[C@H](C)C(N)=O`, the Activity is on record as 11% in test [10] and 13% in [11].
Regarding `CC(=O)N[C@H](Cc1ccc2ccccc2c1)C(=O)N[C@H](Cc1ccc(Cl)cc1)C(=O)N[C@H](Cc1c[nH]c2ccccc12)C(=O)N[C@@H](CO)C(=O)N[C@@H](Cc1ccc(O)cc1)C(=O)N[C@H](CCCN=C(N)N)C(=O)N[C@@H](Cc1c(F)c(F)c(F)c(F)c1F)C(=O)N[C@@H](CCCN=C(N)N)C(=O)N1CCC[C@H]1C(=O)N[C@H](C)C(N)=O`, the Activity in test [12] was 100%; in [13], 20%.
Turning to `CC(=O)N[C@H](Cc1ccc2ccccc2c1)C(=O)N[C@H](Cc1ccc(Cl)cc1)C(=O)N[C@H](Cc1c[nH]c2ccccc12)C(=O)N[C@@H](CO)C(=O)N[C@@H](Cc1ccc(O)cc1)C(=O)N[C@H](CCCN=C(N)N)C(=O)N[C@@H](Cc1ccc(C)cc1)C(=O)N[C@@H](CCCN=C(N)N)C(=O)N1CCC[C@H]1C(=O)N[C@H](C)C(N)=O`, in test [14], the Activity stood at 22%.
Take `CC(=O)N[C@H](Cc1ccc2ccccc2c1)C(=O)N[C@H](Cc1ccc(Cl)cc1)C(=O)N[C@H](Cc1c[nH]c2ccccc12)C(=O)N[C@@H](CO)C(=O)N[C@@H](Cc1ccc(O)cc1)C(=O)N[C@H](CCCN=C(N)N)C(=O)N[C@@H](Cc1ccc(O)cc1)C(=O)N[C@@H](CCCN=C(N)N)C(=O)N1CCC[C@H]1C(=O)N[C@H](C)C(N)=O`: the Activity in test [14] was 89%; in test [15], 100%; in [16] it was 31%.
In the case of `CC(=O)N[C@H](Cc1ccc2ccccc2c1)C(=O)N[C@H](Cc1ccc2ccccc2c1)C(=O)N[C@H](Cc1c[nH]c2ccccc12)C(=O)N[C@@H](CO)C(=O)N[C@@H](Cc1ccc(O)cc1)C(=O)N[C@H](CCCN=C(N)N)C(=O)N[C@@H](CC(C)C)C(=O)N[C@@H](CCCN=C(N)N)C(=O)N1CCC[C@H]1C(=O)N[C@H](C)C(N)=O`, the Activity in test [3] stood at 0%.
As to `CC(=O)N[C@H](Cc1ccc2ccccc2c1)C(=O)N[C@H](Cc1ccc(Cl)cc1)C(=O)N[C@H](Cc1c[nH]c2ccccc12)C(=O)N[C@@H](CO)C(=O)N[C@@H](Cc1ccc(O)cc1)C(=O)N[C@H](CCCN=C(N)N)C(=O)N[C@@H](CC(C)C)C(=O)N[C@@H](CCCN=C(N)N)C(=O)N1CCC[C@H]1C(=O)N[C@H](C)C(N)=O` (Ac-[d2Nal][dPhe(4-Cl)][dW]SY[dR]LRP[dA]-NH2), the Activity in test [17] was 77%; in test [10] it was 100%.
`CC(=O)N[C@H](Cc1ccc2ccccc2c1)C(=O)N[C@@H]1CSSC[C@@H](C(=O)N[C@@H](CCCN=C(N)N)C(=O)N2CCC[C@H]2C(=O)N[C@H](C)C(N)=O)NC(=O)[C@@H](CCCN=C(N)N)NC(=O)[C@H](Cc2ccc(O)cc2)NC(=O)[C@H](CO)NC(=O)[C@@H](Cc2c[nH]c3ccccc23)NC1=O` displayed an Activity in [4] of 0%.
The compound `CC(=O)N[C@H](Cc1ccc2ccccc2c1)C(=O)N[C@H](Cc1ccc(Cl)cc1)C(=O)N[C@H](Cc1c[nH]c2ccccc12)C(=O)N[C@@H](CO)C(=O)N[C@H]1CSSC[C@@H](C(=O)N[C@@H](CCCN=C(N)N)C(=O)N2CCC[C@H]2C(=O)N[C@H](C)C(N)=O)NC(=O)[C@@H](CCCN=C(N)N)NC1=O` showed an Activity in [4] of 0%.
In test [18], `CC(=O)N[C@H](Cc1ccc2ccccc2c1)C(=O)N[C@H](Cc1ccc(Cl)cc1)C(=O)N[C@H](Cc1c[nH]c2ccccc12)C(=O)N[C@@H](CO)C(=O)N[C@@H](Cc1ccc(O)cc1)C(=O)N[C@H](CCCN=C(N)N)C(=O)N[C@@H](Cc1ccccc1)C(=O)N[C@@H](CCCN=C(N)N)C(=O)N1CCC[C@H]1C(=O)N[C@H](C)C(N)=O` (Ac-[d2Nal][dPhe(4-Cl)][dW]SY[dR]FRP[dA]-NH2) showed an Activity of 64%.
In the case of `CC(=O)N[C@H](Cc1ccc2ccccc2c1)C(=O)N[C@H](Cc1ccc2ccccc2c1)C(=O)N[C@H](Cc1c[nH]c2ccccc12)C(=O)N[C@@H](CO)C(=O)N[C@@H](Cc1ccc(O)cc1)C(=O)N[C@H](CCCN=C(N)N)C(=O)N[C@@H](Cc1ccc(O)cc1)C(=O)N[C@@H](CCCN=C(N)N)C(=O)N1CCC[C@H]1C(=O)N[C@H](C)C(N)=O`, the Activity in test [14] is 11%.
`CC(=O)N[C@H](Cc1ccc(Cl)cc1)C(=O)N[C@H](Cc1ccc(Cl)cc1)C(=O)N[C@H](Cc1c[nH]c2ccccc12)C(=O)N[C@@H](CO)C(=O)N[C@@H](Cc1ccc(O)cc1)C(=O)N[C@H](CCCN=C(N)N)C(=O)N[C@@H](Cc1ccccc1)C(=O)N[C@@H](CCCN=C(N)N)C(=O)N1CCC[C@H]1C(=O)N[C@H](C)C(N)=O` (Ac-[dPhe(4-Cl)][dPhe(4-Cl)][dW]SY[dR]FRP[dA]-NH2) yielded an Activity in [19] of 20%.
Take `CC(=O)N[C@H](Cc1ccc2ccccc2c1)C(=O)N[C@H](Cc1ccc(Cl)cc1)C(=O)N[C@@H]1CSSC[C@@H](C(=O)N[C@@H](CCCN=C(N)N)C(=O)N2CCC[C@H]2C(=O)N[C@H](C)C(N)=O)NC(=O)[C@@H](CCCN=C(N)N)NC(=O)[C@H](Cc2ccc(O)cc2)NC(=O)[C@H](CO)NC1=O`: in [20], the Activity is recorded as 0%.
